This is a sample that favours compounds with a hit; in the whole collection about 2.6% have one here.
SENP8 block-1: SENP8 protease inhibition | Q96LD8 | inhibition, % at 10 µM | hit rate 1.2% among 330,000 | purified SENP8, Z-RLRGG-aminoluciferin cleavage, luminescence; in the data active = inhibition above about 50%
Target sequence (Q96LD8 whole entry, looked up): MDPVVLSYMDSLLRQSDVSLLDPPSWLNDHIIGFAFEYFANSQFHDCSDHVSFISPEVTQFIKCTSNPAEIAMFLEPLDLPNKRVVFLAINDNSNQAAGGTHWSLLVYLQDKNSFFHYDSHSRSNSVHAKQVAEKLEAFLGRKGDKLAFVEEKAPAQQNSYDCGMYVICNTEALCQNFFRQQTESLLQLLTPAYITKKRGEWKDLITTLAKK
SENP7 inh: SENP7 protease inhibition | recombinant SENP7, Z-RLRGG-aminoluciferin luminescence, 40 min | inhibition, % at 5 µM | hit rate 1.5% among 330,000 | AID 434973;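 active = inhibition above about 50% at the single test dose, limit read from the data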;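 note: plate controls were DMSO with enzyme for no effect and no enzyme buffer wells for full effect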
Target sequence (Q9BQF6 706-1050 limits assumed): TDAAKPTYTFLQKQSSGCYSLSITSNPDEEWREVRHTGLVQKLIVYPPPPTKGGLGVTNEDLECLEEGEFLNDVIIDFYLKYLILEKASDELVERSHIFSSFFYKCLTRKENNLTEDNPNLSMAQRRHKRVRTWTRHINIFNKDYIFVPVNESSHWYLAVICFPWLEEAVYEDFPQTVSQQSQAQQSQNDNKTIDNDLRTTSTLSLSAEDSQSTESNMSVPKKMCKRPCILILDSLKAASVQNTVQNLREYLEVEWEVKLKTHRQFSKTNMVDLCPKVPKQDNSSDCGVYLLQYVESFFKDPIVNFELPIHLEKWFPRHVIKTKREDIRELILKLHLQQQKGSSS
SENP6 block: SENP6 protease inhibition; AID 2599; Recombinant SENP6 catalytic domain, aminoluciferin luminescence; hit rate 1.8% among 330,000; Q9GZR1; inhibition, % at 10 µM;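 active = inhibition above about 50% at the single tested dose, limit read from the data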;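 note: plate controls were DMSO wells with enzyme for no effect and DMSO wells lacking enzyme for full effect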
Platelet DG rel: platelet dense granule release activity; human platelet-rich plasma, SFLLRN dense granule ATP release, luminescence; inhibition, %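 (compounds screened at 7.5 µM in platelet-rich plasma)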; hit rate 0.22% among 300,000; AID 1663;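 active = mean replicate score, as percent of positive control, at or above 50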
SENP1 FRET inh: SENP1 (human) catalytic domain inhibition. Q9P0U3. recombinant SENP1 catalytic domain, CyPet-SUMO1-YPet FRET cleavage. inhibition, % at 10 µM. hit rate 0.21% among 360,000. AID 624204;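 active = inhibition at least 30% at 10 µM, raw YFP signal under a set limit, fluorescence ratio 0.5 to 1.5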;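 note: 0% = enzyme with DMSO and 100% = no enzyme wells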
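material = recombinant human SENP1 catalytic domain, His6-tagged | quantity = 20 pM enzyme | reagent = 25 nM SUMO1 FRET substrate | compound dosing = 10 µM single point, 0.5% DMSO | timing = 50 min enzyme reaction, room temperature, light-protected | detection = FRET, CFP and YFP emission | control set = no-enzyme low, enzyme-DMSO high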
SENP8 block-2: inhibitors of human SENP8 protease; Q96LD8; recombinant SENP8, Nedd8 substrate fluorescence; inhibition, % at 20 µM; hit rate 0.64% among 360,000; AID 602440; in the data active = inhibition mostly above about 40%, no sharp cut-off; inactive = mostly below about 27%
Numbers without * were called inactive; · = no result shown.

SMILES | SENP8 block-1 | SENP7 inh | SENP6 block | Platelet DG rel | SENP1 FRET inh | SENP8 block-2
Brc1cccc(/C=N/Nc2nc(N3CCCCC3)nc(N3CCCCC3)n2)c1 | 6.4 | 5.8 | -9.0 | 5.3 | · | ·
Cc1cc(/C=N/Nc2nc(N)ncc2[N+](=O)[O-])c(C)n1-c1ccccc1F | 94.9* | 94.5* | 101.9* | 28.1 | · | ·
CC(C)C[C@H]1CNC(=S)N1C[C@H]1CCCN1C[C@H](Cc1ccc(O)cc1)N1C[C@H](CC(C)C)N(CCc2ccccc2)C1=S | · | · | · | · | 1.3 | 10.7
Cc1cc(NC(=O)c2noc3c2CCc2ccccc2-3)no1 | -28.0 | -1.9 | -28.5 | 2.5 | 0.4 | 8.0
CC(=O)N(C)C1=C(O)c2ccccc2C(=O)C1=O | -1.1 | 14.1 | 14.9 | 3.8 | 3.4 | 84.8*
O=C(c1ccc(-c2ccccc2Cl)o1)N1CCC1 | -5.2 | -3.0 | 5.2 | · | 1.5 | 17.6
O=C(O)c1cccc(NC2=C(n3nnc4ccccc43)C(=O)c3ccccc3C2=O)c1 | 37.7 | 23.7 | -7.9 | -2.3 | 0.7 | 68.9*
Nc1cc2sc(-c3ccc(C(=O)O)cc3)nc2cc1Cl | 97.7* | 100.4* | 97.2* | 76.9* | -26.3 | -308.0
CC(C)(C)CC(C)(C)NC(=S)Nc1ccc2nc(-c3ccccn3)c(-c3ccccn3)nc2c1 | 2.3 | 4.2 | -2.1 | 2.0 | -19.0 | -294.2
C/C(=N\NC(=O)c1cc(Cl)ccc1O)c1ccc(Br)s1 | 74.0* | 48.7 | 79.0* | -17.6 | -3.0 | -167.9
Cn1nc(-c2ccc(Cl)cc2)nc2c(=O)n(C)c(=O)nc1-2 | 97.9* | 97.8* | 97.9* | 8.3 | · | ·
O=C(O)c1ccc(N/N=C/c2ccc3nccnc3c2)cc1 | 97.1* | 100.5* | 98.0* | 55.7* | 36.6 | 16.0
COc1ccc(N=Nc2nc3ccc(Br)cc3n2C)cc1 | · | · | · | 10.6 | 57.5 | 64.3*
COc1ccc(S(N)(=O)=O)cc1C(=O)OCC(=O)Nc1sccc1C#N | -19.7 | -4.7 | -11.0 | · | 0.5 | -5.2
O=C(Nc1ccc(NC(=O)c2cccs2)cn1)c1ccccc1 | 37.6 | 67.2* | 64.1* | -0.8 | 0.6 | 5.0
CCOc1ccc(OCC)c(NC(=O)C2C3C=CC(O3)C2C(=O)O)c1 (stereo not drawn) | · | · | · | · | 1.2 | 7.9
Cc1[nH]n(-c2ccccc2)c(=O)c1C(c1cccc([N+](=O)[O-])c1)c1c(C)[nH]n(-c2ccccc2)c1=O | -12.7 | 15.1 | 10.6 | 12.0 | 0.9 | 49.2*
O=C1CCN(N=Nc2cccc(Cl)c2)N1 | -4.6 | -8.4 | -22.7 | 52.8* | · | ·
O=[N+]([O-])c1cc(/C=N/N/C(=N/c2ccccn2)c2ccccn2)ccc1O | 1.1 | -2.4 | 15.4 | -7.4 | 33.6* | 47.3*
O=C(O)/C=C/c1ccc2ccccc2n1 | -4.1 | -0.5 | -10.1 | -3.0 | 1.5 | 12.5
COc1cc(CNC(=O)Nc2nnc([C@@H]3C[C@H](O)[C@@H](CO)O3)s2)cc(OC)c1OC | · | · | · | · | -4.3 | 9.4
Nc1c(Cl)ncnc1N/N=C/c1ccc(O)cc1 | 94.7* | 95.6* | 96.3* | 71.9* | 1.4 | -137.4
CN(C)c1ccc(/C=C/c2ccc3ccccc3n2)cc1 | · | · | · | 97.4* | -26.5 | -290.5
CCC(=O)NC(c1ccc(C)cc1)c1cc([N+](=O)[O-])c2cccnc2c1O (stereo not drawn) | · | · | · | -2.3 | -2.0 | 57.6*
O=C(CNc1ccc(F)cc1)c1ccccc1 | 32.3 | 18.9 | 65.4* | 32.8 | 1.2 | 20.8
SMILES | SENP8 block-1 | SENP7 inh | SENP6 block | Platelet DG rel | SENP1 FRET inh | SENP8 block-2
CN1C(=O)/C(=C2\SC(N)=NC2=O)c2ccccc21 | 7.8 | -5.9 | -9.3 | 3.1 | 0.5 | 42.6*
C[C@@H]1Cn2cnc(C(=O)NCc3ccc(CNC(=O)OC(C)(C)C)cc3)c2C(=O)N1 | · | · | · | · | 1.7 | 17.7
CCOC(=O)c1sc(NC(=O)c2ccc(OC(C)=O)cc2)nc1C | 68.2* | 99.1* | 98.0* | · | -0.1 | -52.9
Oc1ccc2ccccc2c1N=Nc1ccccc1F | -6.4 | 6.8 | 16.2 | -0.7 | 3.3 | 2.5
COC(=O)C1=C(C(=O)OC)[C@@H]2Nc3ccccc3[C@@]23C[C@@H](C(=O)OC)N(C(=O)c2ccco2)C3=N1 | 1.2 | -2.7 | 5.8 | -6.0 | -2.3 | 16.6
Cc1cc(=O)n2nc(N3CCCC(C(=O)NCc4ccccc4)C3)sc2n1 (stereo not drawn) | 9.7 | -7.1 | 3.7 | 69.2* | -1.3 | 6.9
Oc1c(CN2CCCCC2)cc(Br)c2cccnc12 | 15.1 | 12.7 | 19.2 | -3.3 | -9.5 | 53.1*
O=c1c2[nH]cnc2n(-c2cccc(F)c2)c(=O)n1Cc1ccccc1 | -1.0 | -2.6 | -16.0 | 1.3 | 1.4 | 2.5
CCc1ccccc1NC(=O)c1ccc(S(=O)(=O)NCC2CCCO2)cc1 (stereo not drawn) | 6.5 | -4.1 | -12.7 | -0.7 | 0.2 | 10.4
COc1cc(/C=C2/SC(=S)N(Cc3ccccc3)C2=O)ccc1OS(C)(=O)=O | 3.5 | -1.9 | -6.6 | -1.5 | 2.5 | 18.0
NCCN1C(=O)c2ccccc2C1(O)c1ccc(Cl)cc1 (stereo not drawn) | · | · | · | · | 2.1 | 8.9
Cc1ccc(NC2=C/C(=N\S(=O)(=O)c3cccs3)c3ccccc3C2=O)c(C)c1 | 91.5* | 81.3* | 75.6* | 7.6 | 2.6 | 115.9*
CC(C)c1ccc(CC(=O)N2CCC2(C)C(=O)NCc2cccc3ccccc23)cc1 (stereo not drawn) | · | · | · | · | 0.8 | 0.1
COc1cccc(C(=O)NNC(=O)C(=O)Nc2ccc(OC)cc2OC)c1 | -7.0 | -12.5 | 8.9 | 0.4 | 1.6 | 7.4
O=c1ccoc2ccccc12 | · | · | · | · | 4.1 | -2.8
CCN(CC)c1ccc(NC(=O)c2ccc3c(c2)OCO3)cc1 | 6.4 | 7.1 | 4.9 | 1.8 | -0.9 | 4.7
Cc1ncc(CN2CCC(N3CCC(C(=O)N4CCCC4)CC3)CC2)s1 | -6.9 | 2.9 | -9.6 | 55.1* | -0.7 | -1.3
COc1ccc(-c2nc(C#N)c(NC(C)c3ccccc3)o2)cc1OC (stereo not drawn) | -7.3 | -5.4 | -4.0 | 69.9* | -13.6 | -498.6
CN(C)c1ncnc2c1ncn2[C@H]1CN(CCN2CCOCC2)C[C@@H](CO)O1 | · | · | · | · | -1.1 | 6.2
O=C(O)Cc1ccc(C(=O)c2ccccc2)s1 | 0.5 | -1.5 | 1.0 | -3.8 | -37.4 | 11.8
O=C1NC[C@H](Cc2ccc(O)cc2)N(CCc2cccc(F)c2)C1=O | · | · | · | · | -0.8 | 8.7
CC(=O)c1cccc(NC(=O)c2ccc(OC3CSC3)cc2)c1 | 4.6 | 40.3 | -12.6 | -1.4 | 1.1 | 6.7
O=S(=O)(N=C1C=CC(=NS(=O)(=O)c2ccccc2)c2ccccc21)c1ccccc1 | · | · | · | · | 60.0* | 74.4*
O=S(=O)(Nc1nc2ccccc2nc1N1CCc2ccccc2C1)c1ccc(Cl)cc1 | -0.4 | 58.3* | 36.9 | 10.6 | -10.6 | -234.7

Bioassay records (PubChem BioAssay)
